{"source": "ChEMBL document CHEMBL1121808", "about": "(1981)", "type_in_all_cases": "functional", "key": {"[1]": {"test": "Relative potency expressed in percent to that of neurotensin was measured using perfused rat heart assay", "method_in_brief": "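Male albino Wistar rats heparinized i.p. (2.5 mg/rat), then killed. Hearts perfused with filtered, oxygenated Krebs at 37 °C by peristaltic pump, flow raised over 5 min to 8 mL/min (perfusion pressure 70–90 mmHg). Stabilized 30 min before peptide infusion. Read-out: change in perfusion pressure via aortic-cannula side-arm transducer.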"}, "[2]": {"test": "Relative potency expressed in percent to that of neurotensin was measured using rat stomach strips assay"}, "[3]": {"test": "Relative potency expressed in percent to that of neurotensin was measured using guinea pig atria", "method_in_brief": "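Both atria dissected free of ventricles, fat and blood; beating spontaneously under 0.5 g resting tension in 15-mL baths of oxygenated Krebs at 30 °C. Equilibrated 45–60 min before peptide exposure. Contractile force recorded isometrically via force-displacement transducer.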"}}, "note": "Peptide text beside a SMILES is read from it.", "data": [{"molecule": "CC[C@H](C)[C@H](NC(=O)[C@H](Cc1ccc(O)cc1)NC(=O)[C@@H]1CCCN1C(=O)[C@@H](C)NC(=O)[C@H](CCCN=C(N)N)NC(=O)[C@@H]1CCCN1C(=O)[C@H](CCCCN)NC(=O)[C@H](CC(N)=O)NC(=O)[C@H](CCC(=O)O)NC(=O)[C@H](Cc1ccc(O)cc1)NC(=O)[C@H](CC(C)C)NC(=O)[C@@H]1CCC(=O)N1)C(=O)N[C@@H](CC(C)C)C(=O)O", "values": [{"measurement": "Relative potency", "setting": "[1]", "result": 0.3, "unit": "%"}, {"measurement": "Relative potency", "setting": "[2]", "result": 1.5, "unit": "%"}, {"measurement": "Relative potency", "setting": "[3]", "result": 2.6, "unit": "%"}]}, {"molecule": "CC[C@H](C)[C@H](NC(=O)[C@H](Cc1ccc(O)cc1)NC(=O)[C@@H]1CCCN1C(=O)[C@H](CCCNC(=N)N)NC(=O)[C@@H](N)CCCNC(=N)N)C(=O)N[C@@H](CC(C)C)C(=O)O", "values": [{"measurement": "Relative potency", "setting": "[1]", "result": 102, "unit": "%"}, {"measurement": "Relative potency", "setting": "[2]", "result": 69, "unit": "%"}, {"measurement": "Relative potency", "setting": "[3]", "result": 52, "unit": "%"}]}, {"molecule": "CC[C@H](C)[C@H](NC(=O)[C@H](Cc1ccc(O)cc1)NC(=O)CNC(=O)[C@H](CCCN=C(N)N)NC(=O)[C@H](CCCN=C(N)N)NC(=O)[C@@H]1CCCN1C(=O)[C@H](CCCCN)NC(=O)[C@H](CC(N)=O)NC(=O)[C@H](CCC(=O)O)NC(=O)[C@H](Cc1ccc(O)cc1)NC(=O)[C@H](CC(C)C)NC(=O)[C@@H]1CCC(=O)N1)C(=O)N[C@@H](CC(C)C)C(=O)O", "values": [{"measurement": "Relative potency", "setting": "[1]", "result": "<0.01", "unit": "%"}, {"measurement": "Relative potency", "setting": "[2]", "result": "~0.01", "unit": "%"}, {"measurement": "Relative potency", "setting": "[3]", "result": "~0.01", "unit": "%"}]}, {"molecule": "CC[C@H](C)[C@H](NC(=O)[C@H](Cc1ccc(O)cc1)NC(=O)[C@@H]1CCCN1C(=O)[C@H](CCCN=C(N)N)NC(=O)[C@H](CCCN=C(N)N)NC(=O)[C@@H]1CCCN1C(=O)[C@H](CCCCN)NC(=O)[C@H](CC(N)=O)NC(=O)[C@H](CCC(=O)O)NC(=O)[C@H](Cc1ccc(O)cc1)NC(=O)[C@@H](N)CC(C)C)C(=O)N[C@@H](CC(C)C)C(=O)O", "values": [{"measurement": "Relative potency", "setting": "[1]", "result": 87, "unit": "%"}, {"measurement": "Relative potency", "setting": "[2]", "result": 90, "unit": "%"}, {"measurement": "Relative potency", "setting": "[3]", "result": 94, "unit": "%"}]}, {"molecule": "CC[C@H](C)[C@H](NC(=O)[C@H](Cc1ccc(O)cc1)NC(=O)[C@@H]1CCCN1C(=O)[C@H](CCCN=C(N)N)NC(=O)[C@H](CCCN=C(N)N)NC(=O)[C@@H]1CCCN1C(=O)[C@H](CCCCN)NC(=O)[C@H](CC(N)=O)NC(=O)[C@H](CCC(=O)O)NC(=O)[C@H](Cc1ccc(O)cc1)NC(=O)[C@H](CC(C)C)NC(=O)[C@@H]1CCC(=O)N1)C(=O)O", "values": [{"measurement": "Relative potency", "setting": "[1]", "result": 0.03, "unit": "%"}, {"measurement": "Relative potency", "setting": "[2]", "result": 0.65, "unit": "%"}, {"measurement": "Relative potency", "setting": "[3]", "result": 0.09, "unit": "%"}]}, {"molecule": "CC[C@H](C)[C@H](NC(=O)[C@H](C)NC(=O)[C@@H]1CCCN1C(=O)[C@H](CCCN=C(N)N)NC(=O)[C@H](CCCN=C(N)N)NC(=O)[C@@H]1CCCN1C(=O)[C@H](CCCCN)NC(=O)[C@H](CC(N)=O)NC(=O)[C@H](CCC(=O)O)NC(=O)[C@H](Cc1ccc(O)cc1)NC(=O)[C@H](CC(C)C)NC(=O)[C@@H]1CCC(=O)N1)C(=O)N[C@@H](CC(C)C)C(=O)O", "values": [{"measurement": "Relative potency", "setting": "[1]", "result": 0.01, "unit": "%"}, {"measurement": "Relative potency", "setting": "[2]", "result": 0.01, "unit": "%"}, {"measurement": "Relative potency", "setting": "[3]", "result": "<0.01", "unit": "%"}]}, {"molecule": "CC[C@H](C)[C@H](NC(=O)[C@@H](Cc1c[nH]c2ccccc12)NC(=O)[C@@H]1CCCN1C(=O)[C@H](CCCN=C(N)N)NC(=O)[C@H](CCCN=C(N)N)NC(=O)[C@@H]1CCCN1C(=O)[C@H](CCCCN)NC(=O)[C@H](CC(N)=O)NC(=O)[C@H](CCC(=O)O)NC(=O)[C@H](Cc1ccc(O)cc1)NC(=O)[C@H](CC(C)C)NC(=O)[C@@H]1CCC(=O)N1)C(=O)N[C@@H](CC(C)C)C(=O)O", "values": [{"measurement": "Relative potency", "setting": "[1]", "result": 0.1, "unit": "%"}, {"measurement": "Relative potency", "setting": "[2]", "result": 0.64, "unit": "%"}, {"measurement": "Relative potency", "setting": "[3]", "result": 0.01, "unit": "%"}]}, {"molecule": "CC(C)C[C@H](NC(=O)[C@@H]1CCC(=O)N1)C(=O)N[C@@H](Cc1ccc(O)cc1)C(=O)N[C@@H](CCC(=O)O)C(=O)N[C@@H](CC(N)=O)C(=O)N[C@@H](CCCCN)C(=O)N1CCC[C@H]1C(=O)N[C@@H](CCCN=C(N)N)C(=O)N[C@@H](CCCN=C(N)N)C(=O)N1CCC[C@H]1C(=O)O", "values": [{"measurement": "Relative potency", "setting": "[1]", "result": 0, "unit": "%"}, {"measurement": "Relative potency", "setting": "[2]", "result": 0, "unit": "%"}, {"measurement": "Relative potency", "setting": "[3]", "result": 0, "unit": "%"}]}, {"molecule": "CC[C@H](C)[C@H](NC(=O)[C@H](Cc1c[nH]c2ccccc12)NC(=O)[C@@H]1CCCN1C(=O)[C@H](CCCN=C(N)N)NC(=O)[C@H](CCCN=C(N)N)NC(=O)[C@@H]1CCCN1C(=O)[C@H](CCCCN)NC(=O)[C@H](CC(N)=O)NC(=O)[C@H](CCC(=O)O)NC(=O)[C@H](Cc1ccc(O)cc1)NC(=O)[C@H](CC(C)C)NC(=O)[C@@H]1CCC(=O)N1)C(=O)N[C@@H](CC(C)C)C(=O)O", "values": [{"measurement": "Relative potency", "setting": "[1]", "result": 102, "unit": "%"}, {"measurement": "Relative potency", "setting": "[2]", "result": 130, "unit": "%"}, {"measurement": "Relative potency", "setting": "[3]", "result": 3.2, "unit": "%"}]}, {"molecule": "CC[C@H](C)[C@H](NC(=O)[C@H](Cc1ccccc1)NC(=O)[C@@H]1CCCN1C(=O)[C@H](CCCN=C(N)N)NC(=O)[C@H](CCCN=C(N)N)NC(=O)[C@@H]1CCCN1C(=O)[C@H](CCCCN)NC(=O)[C@H](CC(N)=O)NC(=O)[C@H](CCC(=O)O)NC(=O)[C@H](Cc1ccc(O)cc1)NC(=O)[C@H](CC(C)C)NC(=O)[C@@H]1CCC(=O)N1)C(=O)N[C@@H](CC(C)C)C(=O)O", "values": [{"measurement": "Relative potency", "setting": "[1]", "result": 1.4, "unit": "%"}, {"measurement": "Relative potency", "setting": "[2]", "result": 16, "unit": "%"}, {"measurement": "Relative potency", "setting": "[3]", "result": 15, "unit": "%"}]}, {"molecule": "CC(C)C[C@H](NC(=O)[C@@H]1CCC(=O)N1)C(=O)N[C@@H](Cc1ccc(O)cc1)C(=O)N[C@@H](CCC(=O)O)C(=O)N[C@@H](CC(N)=O)C(=O)N[C@@H](CCCCN)C(=O)N1CCC[C@H]1C(=O)N[C@@H](CCCN=C(N)N)C(=O)N[C@@H](CCCN=C(N)N)C(=O)N1CCC[C@H]1C(=O)N[C@@H](Cc1ccc(O)cc1)C(=O)O", "values": [{"measurement": "Relative potency", "setting": "[1]", "result": "<0.01", "unit": "%"}, {"measurement": "Relative potency", "setting": "[2]", "result": "<0.01", "unit": "%"}, {"measurement": "Relative potency", "setting": "[3]", "result": "<0.01", "unit": "%"}]}, {"molecule": "CC[C@H](C)[C@H](NC(=O)[C@H](Cc1ccc(O)cc1)NC(=O)[C@@H]1CCCN1C(=O)[C@H](CCCN=C(N)N)NC(=O)[C@H](CCCN=C(N)N)NC(=O)[C@@H]1CCCN1C(=O)[C@@H](N)CCCCN)C(=O)N[C@@H](CC(C)C)C(=O)O", "values": [{"measurement": "Relative potency", "setting": "[1]", "result": 84, "unit": "%"}, {"measurement": "Relative potency", "setting": "[2]", "result": 78, "unit": "%"}, {"measurement": "Relative potency", "setting": "[3]", "result": 73, "unit": "%"}]}, {"molecule": "CC[C@H](C)[C@H](NC(=O)[C@@H](Cc1ccccc1)NC(=O)[C@@H]1CCCN1C(=O)[C@H](CCCN=C(N)N)NC(=O)[C@H](CCCN=C(N)N)NC(=O)[C@@H]1CCCN1C(=O)[C@H](CCCCN)NC(=O)[C@H](CC(N)=O)NC(=O)[C@H](CCC(=O)O)NC(=O)[C@H](Cc1ccc(O)cc1)NC(=O)[C@H](CC(C)C)NC(=O)[C@@H]1CCC(=O)N1)C(=O)N[C@@H](CC(C)C)C(=O)O", "values": [{"measurement": "Relative potency", "setting": "[1]", "result": "<0.01", "unit": "%"}, {"measurement": "Relative potency", "setting": "[2]", "result": "~0.02", "unit": "%"}, {"measurement": "Relative potency", "setting": "[3]", "result": "~0.01", "unit": "%"}]}, {"molecule": "CC[C@H](C)[C@H](NC(=O)[C@H](CC(C)C)NC(=O)[C@@H]1CCCN1C(=O)[C@H](CCCN=C(N)N)NC(=O)[C@H](CCCN=C(N)N)NC(=O)[C@@H]1CCCN1C(=O)[C@H](CCCCN)NC(=O)[C@H](CC(N)=O)NC(=O)[C@H](CCC(=O)O)NC(=O)[C@H](Cc1ccc(O)cc1)NC(=O)[C@H](CC(C)C)NC(=O)[C@@H]1CCC(=O)N1)C(=O)N[C@@H](CC(C)C)C(=O)O", "values": [{"measurement": "Relative potency", "setting": "[1]", "result": 0.01, "unit": "%"}, {"measurement": "Relative potency", "setting": "[2]", "result": "~0.03", "unit": "%"}, {"measurement": "Relative potency", "setting": "[3]", "result": "< 0.01", "unit": "%"}]}, {"molecule": "CC[C@H](C)[C@H](NC(=O)[C@H](Cc1ccc(O)cc1)NC(=O)[C@@H]1CCCN1C(=O)[C@@H](N)CCCN=C(N)N)C(=O)N[C@@H](CC(C)C)C(=O)O", "values": [{"measurement": "Relative potency", "setting": "[1]", "result": 1.6, "unit": "%"}, {"measurement": "Relative potency", "setting": "[2]", "result": 11, "unit": "%"}, {"measurement": "Relative potency", "setting": "[3]", "result": 1.3, "unit": "%"}]}, {"molecule": "CC[C@H](C)[C@H](NC(=O)[C@H](Cc1ccc(O)cc1)NC(=O)[C@@H]1CCCN1)C(=O)N[C@@H](CC(C)C)C(=O)O", "note": "(H-PYIL-OH)", "values": [{"measurement": "Relative potency", "setting": "[1]", "result": 0, "unit": "%"}, {"measurement": "Relative potency", "setting": "[2]", "result": 0, "unit": "%"}, {"measurement": "Relative potency", "setting": "[3]", "result": 0, "unit": "%"}]}, {"molecule": "H-ENKPRRPYIL-OH", "values": [{"measurement": "Relative potency", "setting": "[1]", "result": 92, "unit": "%"}, {"measurement": "Relative potency", "setting": "[2]", "result": 85, "unit": "%"}, {"measurement": "Relative potency", "setting": "[3]", "result": 99, "unit": "%"}]}, {"molecule": "H-PRRPYIL-OH", "values": [{"measurement": "Relative potency", "setting": "[1]", "result": 59, "unit": "%"}, {"measurement": "Relative potency", "setting": "[2]", "result": 65, "unit": "%"}, {"measurement": "Relative potency", "setting": "[3]", "result": 49, "unit": "%"}]}, {"molecule": "H-YENKPRRPYIL-OH", "values": [{"measurement": "Relative potency", "setting": "[1]", "result": 85, "unit": "%"}, {"measurement": "Relative potency", "setting": "[2]", "result": 90, "unit": "%"}, {"measurement": "Relative potency", "setting": "[3]", "result": 84, "unit": "%"}]}]}
